Data set [1] is classed as in vivo, cynomolgus monkeys. Particulars: for time of maximal plasma level: after S230 30 mg/kg oral gavage. The method in brief:
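Three monkeys were gavaged with 30 mg/kg (4.4 mL/kg) of an ethanol stock diluted into 10 volumes of 20 mM NaHCO3. Heparinized blood was taken predose and at 1–24 h, and plasma was stored at −80 °C. Plasma was treated with MeOH and an indole internal standard, then C18 solid-phase extracted. Quantitation used RP-HPLC-UV (60–80% MeOH, 0.02% HOAc) by peak-area ratio to the internal standard, with identities confirmed by LC-MS/MS.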

For data set [2], the target named is T1, OXE receptor (Homo sapiens, UniProt Q8TDS5). Particulars: S230 vs R230; cited from earlier work.
T1 sequence (Q8TDS5 whole entry): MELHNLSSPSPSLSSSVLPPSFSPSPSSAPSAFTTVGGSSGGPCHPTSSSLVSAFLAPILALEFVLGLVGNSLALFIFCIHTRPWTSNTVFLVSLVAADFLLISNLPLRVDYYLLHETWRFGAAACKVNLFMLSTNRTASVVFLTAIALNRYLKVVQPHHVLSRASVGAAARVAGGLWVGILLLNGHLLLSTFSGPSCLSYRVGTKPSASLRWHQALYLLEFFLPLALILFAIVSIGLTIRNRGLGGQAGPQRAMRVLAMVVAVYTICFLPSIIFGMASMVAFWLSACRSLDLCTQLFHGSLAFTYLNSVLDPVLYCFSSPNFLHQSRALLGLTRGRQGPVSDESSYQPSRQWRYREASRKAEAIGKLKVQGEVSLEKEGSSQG
Data set [3] relates to OXE receptor. Particulars: cited from earlier work.
The conditions of data set [4]: monkey liver microsomes + NADPH; cited from earlier work.
The conditions of data set [5]: oral racemic 230; cited from earlier work.
The test system of data set [6] is OXE receptor. Particulars: feline; cited from earlier work.
Data set [7] can be described thus: Incubation with plasma or intact leukocytes. It counts as in vitro ADME.
The target in data set [8] is T1, OXE receptor. In words: Inhibition of 5-oxo-ETE-induced calcium mobilization in human neutrophils. It counts as cell-based. The method in brief:
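Neutrophils isolated by dextran sedimentation and Ficoll-Paque centrifugation, loaded with indo-1 AM and held in a cuvette at 37 °C. Once baseline fluorescence was stable, the test compound was added, then 10 nM 5-oxo-ETE 2 min later, then digitonin (0.1% final) 1 min after that. Calcium response was read by spectrofluorometry.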

Like-named read-outs stand apart in the source and are kept apart here. Some results are limits rather than exact numbers.

Consider `CCCCCCc1c(C(=O)C[C@H](C)CC(=O)O)c2cc(Cl)ccc2n1C` [S230, (S)-5-(5-chloro-2-hexyl-1-methyl-1H-indol-3-yl)-3-methyl-5-oxopentanoate], for which, in data set [1] (8 h after S230 30 mg/kg oral), the plasma concentration entry is “greater than 1.5 μM”. In addition, in data set [1] (S230 30 mg/kg oral gavage, at 1 h), the maximal plasma concentration amounted to 32 µM. Besides, the “time of maximal plasma level” value in data set [1] is at most 1 h. The figures for the “plasma level as % of maximal concentration” value in data set [1] (by 4 h after S230 30 mg/kg oral) and in data set [1] (by 8 h after S230 30 mg/kg oral) were “about 11%” and 5%, respectively. For the same compound, the “potency relative to the R-enantiomer (R230)” value on OXE receptor [2] is “over 400 times”.

Turning to `CCCCCCc1c(C(=O)CC(C)CC(=O)O)c2cc(Cl)ccc2n1C` (stereo not shown) [compound 230, 5-(5-chloro-2-hexyl-1-methyl-1H-indol-3-yl)-3-methyl-5-oxopentanoate], the “antagonist activity in vitro in monkeys” value in the data set on OXE receptor [3] is given as “potent OXE receptor antagonist”. For the same compound, the “formation of α-OH-230” value in data set [4] is reported as “did not detect α-OH-230”. Besides, the maximal plasma concentration in data set [5] was 87 µM. Further, the “antagonist activity in cats” value in the data set with OXE receptor [6] is “only a weak antagonist”. Also, the “formation of α-hydroxylation products” value in data set [7] is reported as “Neither did we detect such products”.

Turning to `CCCCC[C@@H](O)c1c(C(=O)C[C@H](C)CC(=O)O)c2cc(Cl)ccc2n1C` [x2, (S)-5-(5-chloro-2-((R)-1-hydroxyhexyl)-1-methyl-1H-indol-3-yl)-3-methyl-5-oxopentanoic acid], the “peak area relative to the area of metabolite e” value in data set [1] (all time points, plasma after S230 30 mg/kg oral, RP-HPLC) was “about 3%”. Moreover, the concentration for half-maximal inhibition (IC50) (commonly the midpoint of a concentration-inhibition curve) on OXE receptor [8] is above 10 µM.

For the compound `CCCCC[C@H](O)c1c(C(=O)C[C@H](C)CC(=O)O)c2cc(Cl)ccc2n1C` [y1, (S)-5-(5-chloro-2-((S)-1-hydroxyhexyl)-1-methyl-1H-indol-3-yl)-3-methyl-5-oxopentanoic acid], the Tmax (in general, the time at which the peak concentration occurs) in data set [1] (female, cynomolgus monkey, plasma, po, 30 mg/kg) is at most 1 h. For the same compound, at OXE receptor [8], the IC50 was determined as 1.6 ± 0.3 µM.

As to `CC(O)CCCCc1c(C(=O)C[C@H](C)CC(=O)O)c2cc(Cl)ccc2n1C` (stereo partly drawn) [ω2-OH-S230, (3S)-5-(5-chloro-2-(5-hydroxyhexyl)-1-methyl-1H-indol-3-yl)-3-methyl-5-oxopentanoate], in data set [1], the “time of maximal plasma level” value is at most 4 h.

Values taken from paper PMC5710753 (Biochemical pharmacology, 2017).
